The source of these data is ChEMBL document CHEMBL1157331, “Xenicane-type diterpenes with cytotoxicity from Xenia florida” (J Nat Prod, 2006).

For experiment [1], the system named is KB. Briefly: Cytotoxicity against human KB cells after 72 hrs. It counts as functional. Particulars: read-out: ED50 (the source's name). The essentials:
(§1)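 Methylene blue binding to fixed cell monolayers. 2880 cells/well seeded, 3 h later sample added; samples prepared at […], incubated 37 °C for 3 days. Absorbance read at 650 nm. ED50 is the concentration giving 50% reduction of absorbance versus untreated cells. Mitomycin as positive control.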

The subject of experiment [2] is WiDr. The experiment in a line: Cytotoxicity against human WiDr cells after 72 hrs. The experiment is classed as functional, cell-based. Particulars: for EC50: read-out: ED50 (the source's name). The gist of the method:
as §1

Experiment [3] in a line: Cytotoxicity against human Hepa cells after 72 hrs. It counts as functional. Particulars: read-out: ED50 (the source's name). The gist of the method:
as §1

SMILES strings stand for the structures. In brackets after ≈: the same amount, converted by molar mass.

As a reminder, the IC50 is the concentration that gives 50% inhibition. Turning to `C=C1[C@@H]2[C@H](OC(C)=O)OC=C([C@H](OC(C)=O)[C@@H](C=C(C)C)OC(C)=O)[C@H]2CC/C(C)=C/[C@@H](OC(=O)c2ccccc2)[C@H]1O` [FLORXENILIDE A], the EC50 is greater than 20 µg/mL in experiment [1], 2.73 µg/mL (≈ 4.58 µM) in experiment [2] and greater than 20 µg/mL in experiment [3]. In experiment [2], this compound registered an IC50 of 4.5 µM.

With `C=C1C(=O)[C@H](OC(=O)c2ccccc2)/C=C(\C)CC[C@@H]2C([C@H](OC(C)=O)[C@@H](C=C(C)C)OC(C)=O)=CO[C@@H](OC(C)=O)[C@@H]12`, the EC50 in experiment [1], in experiment [2] and in experiment [3] was greater than 20 µg/mL in each case.

For `CO[C@@]12CC[C@H](O)[C@@](C)(CC[C@@H]3/C(=C\C=C\C(C)(C)O)COC(=O)[C@H]31)C2` [FLORXENILIDE C], the EC50 in experiment [1], in experiment [2] and in experiment [3] was greater than 20 µg/mL each time.

Regarding `CO[C@@]12[C@H](COC(N)=O)C3=C(C(=O)C(C)=C(N)C3=O)N1C[C@@H]1N[C@@H]12` [MITOMYCIN], the EC50 worked out at 0.56 µg/mL (≈ 1.67 µM) in experiment [1], 0.35 µg/mL (≈ 1.05 µM) in experiment [2] and 0.04 µg/mL (≈ 0.12 µM) in experiment [3].

Regarding `CO[C@@]12CC[C@H](OC(C)=O)[C@@](C)(CC[C@@H]3/C(=C\C=C\C(C)(C)O)COC(=O)[C@H]31)C2` [FLORXENILIDE C MONOACETATE], the EC50 in experiment [1], in experiment [2] and in experiment [3] was greater than 20 µg/mL throughout.

As for `C=C1[C@@H]2[C@H](OC(C)=O)OC=C([C@H](OC(C)=O)[C@@H](C=C(C)C)OC(C)=O)[C@H]2CC/C(C)=C/[C@@H](OC(=O)c2ccccc2)[C@H]1OC(=O)c1ccccc1`, the EC50 in experiment [1], in experiment [2] and in experiment [3] was greater than 20 µg/mL each time.

Consider `C=C1[C@@H]2[C@H](OC(C)=O)OC=C([C@H](OC(C)=O)[C@@H](C=C(C)C)OC(C)=O)[C@H]2CC[C@]2(C)O[C@H]2[C@@H](OC(=O)c2ccccc2)[C@H]1O` [FLORXENILIDE B], for which the EC50 in experiment [1] is 11.4 µg/mL (≈ 18.6 µM); in experiment [2] it was 1.88 µg/mL (≈ 3.07 µM); in experiment [3], 8.03 µg/mL (≈ 13.1 µM). In experiment [2], this compound gave a half-maximal inhibitory concentration (IC50) of 3.7 µM.
